Activity calls are given as the source filed them. No cut-off for these calls is given here.
Assays:
[1] = target: T1, NAD-dependent protein deacetylase sirtuin-3, mitochondrial (Homo sapiens, UniProt Q9NTG7); assay: Inhibition of human recombinant SIRT3 using fluorescent peptide substrate by fluorescent assay
T1 sequence (Q9NTG7 whole entry): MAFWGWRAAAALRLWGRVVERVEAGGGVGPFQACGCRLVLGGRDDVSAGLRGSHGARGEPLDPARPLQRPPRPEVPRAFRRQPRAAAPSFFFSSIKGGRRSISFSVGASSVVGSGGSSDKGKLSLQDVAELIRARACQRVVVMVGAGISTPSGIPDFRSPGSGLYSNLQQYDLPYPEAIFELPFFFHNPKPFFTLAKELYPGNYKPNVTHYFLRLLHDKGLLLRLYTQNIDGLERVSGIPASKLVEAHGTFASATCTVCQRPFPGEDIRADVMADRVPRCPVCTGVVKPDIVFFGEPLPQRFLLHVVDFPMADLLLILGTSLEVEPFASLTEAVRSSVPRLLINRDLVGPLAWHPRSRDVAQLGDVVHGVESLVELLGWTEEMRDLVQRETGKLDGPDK

[2] = target: T2, NAD-dependent protein deacetylase sirtuin-2 (Homo sapiens, UniProt Q8IXJ6); assay: Inhibition of human recombinant SIRT2 using fluorescent peptide substrate by fluorescent assay
T2 sequence (Q8IXJ6 whole entry): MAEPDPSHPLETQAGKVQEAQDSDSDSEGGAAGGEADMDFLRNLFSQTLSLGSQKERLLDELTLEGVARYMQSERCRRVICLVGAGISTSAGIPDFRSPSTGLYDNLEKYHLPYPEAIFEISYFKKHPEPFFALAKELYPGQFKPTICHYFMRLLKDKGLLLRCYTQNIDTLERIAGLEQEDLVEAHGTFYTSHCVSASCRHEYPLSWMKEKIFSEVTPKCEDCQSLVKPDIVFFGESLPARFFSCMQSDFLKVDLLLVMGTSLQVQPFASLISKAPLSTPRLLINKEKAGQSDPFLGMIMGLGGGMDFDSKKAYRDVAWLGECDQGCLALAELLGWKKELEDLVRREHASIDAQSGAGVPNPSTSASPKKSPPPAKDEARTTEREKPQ
Method in brief: (§1)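 Recombinant human SIRT1 or SIRT2 tested in an in vitro fluorometric deacetylation assay. Dose-response inhibition profiles were run, and IC50 was calculated from them.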

[3] = target: T3, NAD-dependent protein deacetylase sirtuin-1 (Homo sapiens, UniProt Q96EB6); assay: Inhibition of human recombinant SIRT1 using fluorescent peptide substrate by fluorescent assay; method in brief: as §1
T3 sequence (Q96EB6 whole entry): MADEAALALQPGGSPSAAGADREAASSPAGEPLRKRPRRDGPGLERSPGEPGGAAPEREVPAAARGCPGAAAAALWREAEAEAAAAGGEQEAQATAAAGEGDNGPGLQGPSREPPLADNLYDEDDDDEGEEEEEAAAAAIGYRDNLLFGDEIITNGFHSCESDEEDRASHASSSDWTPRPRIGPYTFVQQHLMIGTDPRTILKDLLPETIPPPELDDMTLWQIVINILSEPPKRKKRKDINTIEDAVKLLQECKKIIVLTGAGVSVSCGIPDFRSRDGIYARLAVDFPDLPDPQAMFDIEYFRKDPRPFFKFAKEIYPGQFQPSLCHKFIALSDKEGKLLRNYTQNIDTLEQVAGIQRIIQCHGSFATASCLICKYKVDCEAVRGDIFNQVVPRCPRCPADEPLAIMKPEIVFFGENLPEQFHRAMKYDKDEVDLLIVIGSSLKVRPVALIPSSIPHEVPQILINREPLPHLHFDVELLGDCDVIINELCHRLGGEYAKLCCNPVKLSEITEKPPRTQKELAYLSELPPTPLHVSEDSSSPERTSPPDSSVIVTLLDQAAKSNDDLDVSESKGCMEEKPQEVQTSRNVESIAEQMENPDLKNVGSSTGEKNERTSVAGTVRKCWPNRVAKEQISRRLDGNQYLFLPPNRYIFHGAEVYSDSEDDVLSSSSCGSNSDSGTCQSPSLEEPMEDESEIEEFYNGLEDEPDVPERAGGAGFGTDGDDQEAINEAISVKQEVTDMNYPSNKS

Midbrain = assay: Protection of dopaminergic cell death in rat embryo midbrain transduced with lentivirus encoding alphaSyn-A53T mutant assessed as tyrosine hydroxylase positive cells; type: functional, tissue-based
Method in brief: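 Primary midbrain cultures transduced with α-SynA53T lentivirus (multiplicity of infection = 5) in the presence of vehicle (DMSO) or increasing compound concentrations. Untransduced DMSO-treated (0.2%, v/v) cells served as control. Stained for MAP2 and TH; viability = percentage of MAP2-positive cells also TH-positive. Means ± SEM, N > 3; one-way ANOVA with Dunnett's post hoc test versus α-SynA53T alone.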

Drosophila = assay: Protective effect against alphaSyn mediated toxicity in wild-type transgenic Drosophila expressing elav-GAL4; UAS-synWT assessed as rescue of dorsomedial neurons after drug administration for the first 20 days of adult life; type: functional, organism-based
Method in brief: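 Transgenic α-Syn flies were fed compound at 250, 500 or 1000 μM, or DMSO, for the first 20 days of adult life. TH-positive dopamine neurons in the dorsomedial cluster were then assessed in 20-day-old flies. Significance was set at P < 0.01.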

| SMILES | IC50 [1] | IC50 [2] | IC50 [3] | Activity (Midbrain) | Activity (Drosophila) |
| --- | --- | --- | --- | --- | --- |
| O=C(c1ccc(Cl)cc1)N1CCN(c2ccc([N+](=O)[O-])c3ncccc23)CC1 | > 50 µM | 35 µM | > 50 µM | Active | – |
| N#C/C(=C\c1ccc(-c2cc(Cl)ccc2Cl)o1)C(=O)Nc1cccc2ncccc12 | – | – | > 50 µM | Active | Dose-dependent effect |
| N#C/C(=C\c1ccc(-c2cccc(Cl)c2Cl)o1)C(=O)Nc1cccc2ncccc12 | > 50 µM | > 10 µM | > 50 µM | – | – |
| N#C/C(=C\c1ccc(-c2cccc(C(F)(F)F)c2)o1)C(=O)Nc1cccc2ncccc12 | > 50 µM | 6 µM | > 50 µM | – | – |

The next lines start with results.

| IC50 [1] | IC50 [2] | IC50 [3] | SMILES | Activity (Midbrain) | Activity (Drosophila) |
| --- | --- | --- | --- | --- | --- |
| > 5 µM | > 50 µM | – | N#C/C(=C\c1ccc(-c2cc(Cl)ccc2Cl)o1)C(=O)Nc1cccc2cccnc12 | – | – |
| > 50 µM | 5.5 µM | – | N#C/C(=C\c1ccc(-c2ccccc2Cl)o1)C(=O)Nc1cccc2ncccc12 | – | – |
| > 50 µM | > 50 µM | – | N#C/C(=C\c1ccc(-c2ccccc2Cl)o1)C(=O)Nc1cccc2cccnc12 | – | – |
| > 50 µM | > 50 µM | > 50 µM | N#C/C(=C\c1ccc(-c2cccc(C(F)(F)F)c2)o1)C(=O)Nc1cccc2cccnc12 | – | – |
| > 50 µM | > 50 µM | > 50 µM | N#C/C(=C\c1ccc(-c2cccc(Cl)c2Cl)o1)C(=O)Nc1cccc2cccnc12 | – | – |

From ChEMBL document CHEMBL1143741, “Sirtuin 2 inhibitors rescue alpha-synuclein-mediated toxicity in models of Parkinson's disease” (Science, 2007)
